Data from ChEMBL document CHEMBL1133253, “Improved antibacterial activities of coumarin antibiotics bearing 5',5'-dialkylnoviose: biological activity of RU79115” (Bioorg Med Chem Lett, 2000).
Converted amounts (≈) assume the structure as drawn.

Experiments:
Mus musculus [1] = assay: Protective dose of subcutaneously administered compound against intraperitoneally-induced septicaemia model (vancomycin resistant Enterococci faecium D3HT12 strain ) in murine; format: functional; settings: sc, read-out: PD50
Procedure, shortened: (§1)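 Murine septicaemia was induced by intraperitoneal infection, and the compound was given subcutaneously. PD50 was derived by probit analysis.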

Enterococcus [2] = assay: In vitro anti-enterococcal activity against enterococci species susceptible to vancomycin [26]* expressed as geometric mean; format: functional
Mus musculus [3] = assay: Minimum inhibitory concentration of the subcutaneously administered compound evaluated against Staphylococcus aureus GR56 strain resistant to oxacillin in mice (sc)
Mus musculus [4] = assay: Minimum inhibitory concentration of the subcutaneously administered compound evaluated against vancomycin resistant Enterococci faecium D3HM4 strain in mice (po); format: functional
Mus musculus [5] = assay: Protective dose of subcutaneously administered compound against intraperitoneally-induced septicaemia model (vancomycin resistant Enterococci faecium D3AP9 strain ) in murine; format: functional; settings: sc, read-out: PD50; procedure, shortened: as §1
Mus musculus [6] = assay: Protective dose of subcutaneously administered compound against intraperitoneally-induced septicaemia model (Staphylococcus aureus GR56 strain resistant to oxacillin) in murine; format: functional; settings: sc, read-out: PD50; procedure, shortened: as §1
Streptococcus sp. [7] = assay: Minimum inhibitory concentration evaluated against Streptococci species [38]*; format: functional
Enterococcus [8] = assay: Minimum inhibitory concentration evaluated against enterococci species resistant to vancomycin [65]*; format: functional
Streptococcus sp. [9] = assay: In vitro anti-streptococcal activity against Streptococci species (viridans) [25]* expressed as geometric mean; format: functional
Staphylococcus sp. [10] = assay: Minimum inhibitory concentration evaluated against Staphylococcus species [91]*; format: functional
Procedure, shortened: (§2)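 Two-fold agar dilution MIC, in µg/mL, against Staphylococcus panels grouped by resistance phenotype (oxacillin and/or ofloxacin resistant). Per-panel values are reported as the geometric mean and MIC90 across strains; the strain count per panel is given in brackets.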

Mus musculus [11] = assay: Minimum inhibitory concentration of the subcutaneously administered compound evaluated against […] B1HT3 strain in mice (po); format: functional
Mus musculus [12] = assay: Minimum inhibitory concentration of the subcutaneously administered compound evaluated against vancomycin resistant Enterococci faecium D3HM3 strain in mice (po); format: functional
[13] = Minimum inhibitory concentration evaluated against pneumococci resistant to penicillin [29]*; format: functional
Mus musculus [14] = assay: Minimum inhibitory concentration of the subcutaneously administered compound evaluated against Enterococci faecalis D2HT6 strain in mice; format: functional
Mus musculus [15] = assay: Protective dose of subcutaneously administered compound against intraperitoneally-induced septicaemia model ([…] B1HT3 strain) in murine; format: functional; settings: sc, read-out: PD50; procedure, shortened: as §1
Enterococcus [16] = assay: In vitro anti-enterococcal activity against enterococci species resistant to vancomycin [65]* expressed as geometric mean; format: functional
Mus musculus [17] = assay: Protective dose of subcutaneously administered compound against intraperitoneally-induced septicaemia model (vancomycin resistant Enterococci faecium D3HM3 strain ) in murine; format: functional; settings: sc, read-out: PD50; procedure, shortened: as §1
Mus musculus [18] = assay: Minimum inhibitory concentration of the subcutaneously administered compound evaluated against Enterococci faecium D3HT7 strain in mice (po); format: functional
Staphylococcus sp. [19] = assay: Minimum inhibitory concentration evaluated against Staphylococcus species resistant to oxacillin and ofloxacin [47]*; format: functional; procedure, shortened: as §2
Enterococcus [20] = assay: Minimum inhibitory concentration evaluated against enterococci species resistant to vancomycin and teicoplanin [17]*; format: functional
Mus musculus [21] = assay: Minimum inhibitory concentration of the subcutaneously administered compound evaluated against vancomycin resistant Enterococci faecium D3HT12 strain in mice (po); format: functional
Mus musculus [22] = assay: Protective dose of subcutaneously administered compound against intraperitoneally-induced septicaemia model (vancomycin resistant Enterococci faecium D3HM4 strain ) in murine; format: functional; settings: sc, read-out: PD50; procedure, shortened: as §1
Mus musculus [23] = assay: Protective dose of subcutaneously administered compound against intraperitoneally-induced septicaemia model (Staphylococcus aureus HT18) in murine; format: functional; settings: sc, read-out: PD50; procedure, shortened: as §1
Mus musculus [24] = assay: Protective dose of subcutaneously administered compound against intraperitoneally-induced septicaemia model (Enterococci faecium D3HT7 strain ) in murine; format: functional; settings: sc, read-out: PD50; procedure, shortened: as §1
Staphylococcus sp. [25] = assay: Minimum inhibitory concentration evaluated against Staphylococcus species resistant to ofloxacin [59]*; format: functional; procedure, shortened: as §2
Enterococcus [26] = assay: In vitro anti-enterococcal activity against enterococci species resistant to vancomycin and teicoplanin [17]* expressed as geometric mean; format: functional
pneumococci = assay: In vitro anti-streptococcal activity against pneumococci resistant to penicillin [29]* expressed as geometric mean; format: functional
Mus musculus [27] = assay: Minimum inhibitory concentration of the subcutaneously administered compound evaluated against Staphylococcus aureus HT-18 strain in mice (SC); format: functional
Mus musculus [28] = assay: Protective dose of subcutaneously administered compound against intraperitoneally-induced septicaemia model (Streptococcus pyogenes A1UC1 strain) in murine; format: functional; settings: sc, read-out: PD50; procedure, shortened: as §1
Mus musculus [29] = assay: Protective dose of subcutaneously administered compound against intraperitoneally-induced septicaemia model (Enterococci faecalis D2HT6 strain) in murine; format: functional; settings: sc, read-out: PD50; procedure, shortened: as §1
Mus musculus [30] = assay: Minimum inhibitory concentration of the subcutaneously administered compound evaluated against Streptococcus pyogenes A1UC1 strain in mice (po); format: functional
Mus musculus [31] = assay: Minimum inhibitory concentration of the subcutaneously administered compound evaluated against vancomycin resistant Enterococci faecium D3AP9 strain in mice (po); format: functional
Enterococcus [32] = assay: Minimum inhibitory concentration evaluated against enterococci species susceptible to vancomycin [26]*; format: functional
Streptococcus sp. [33] = assay: In vitro anti-streptococcal activity against Streptococci species [38]* expressed as geometric mean; format: functional
Streptococcus sp. [34] = assay: Minimum inhibitory concentration evaluated against Streptococci species (viridans) [25]*; format: functional
Staphylococcus sp. [35] = assay: Minimum inhibitory concentration evaluated against Staphylococcus species resistant to oxacillin [66]*; format: functional; procedure, shortened: as §2

Compound: CN[C@H](CC(C)C)C(=O)N[C@H]1C(=O)N[C@@H](CC(N)=O)C(=O)N[C@H]2C(=O)N[C@H]3C(=O)N[C@H](C(=O)N[C@H](C(=O)O)c4cc(O)cc(O)c4-c4cc3ccc4O)[C@H](O)c3ccc(c(Cl)c3)Oc3cc2cc(c3O[C@@H]2O[C@H](CO)[C@@H](O)[C@H](O)[C@H]2O[C@H]2C[C@](C)(N)[C@H](O)[C@H](C)O2)Oc2ccc(cc2Cl)[C@H]1O [VANCOMYCIN]
- ED50 (Mus musculus [1]): > 50 mg/kg
- GM (Enterococcus [2]): 0.75
- MIC (Mus musculus [3]): 1.2 µg/mL (≈ 0.828 µM)
- MIC (Mus musculus [4]): > 40 µg/mL
- ED50 (Mus musculus [5]): > 50 mg/kg
- ED50 (Mus musculus [6]): 4 mg/kg
- MIC90 (Streptococcus sp. [7]): 0.6 µg/mL (≈ 0.414 µM)
- MIC90 (Enterococcus [8]): > 20 µg/mL
- GM (Streptococcus sp. [9]): 0.4
- MIC90 (Staphylococcus sp. [10]): 2.5 µg/mL (≈ 1.73 µM)
- MIC (Mus musculus [11]): 0.3 µg/mL (≈ 0.207 µM)
- MIC (Mus musculus [12]): > 40 µg/mL
- MIC90 [13]: 0.3 µg/mL (≈ 0.207 µM)
- MIC (Mus musculus [14]): 2.5 µg/mL (≈ 1.73 µM)
- ED50 (Mus musculus [15]): 17.2 mg/kg
- GM (Enterococcus [16]): 23.7
- ED50 (Mus musculus [17]): > 50 mg/kg
- MIC (Mus musculus [18]): 2.5 µg/mL (≈ 1.73 µM)
- MIC90 (Staphylococcus sp. [19]): 2.5 µg/mL (≈ 1.73 µM)
- MIC90 (Enterococcus [20]): > 20 µg/mL
- MIC (Mus musculus [21]): > 40 µg/mL
- ED50 (Mus musculus [22]): > 50 mg/kg
- ED50 (Mus musculus [23]): 7.8 mg/kg
- ED50 (Mus musculus [24]): 8.7 mg/kg
- MIC90 (Staphylococcus sp. [25]): 2.5 µg/mL (≈ 1.73 µM)
- GM (Enterococcus [26]): 36.9
- GM (pneumococci): 0.24
- MIC (Mus musculus [27]): 1.2 µg/mL (≈ 0.828 µM)
- ED50 (Mus musculus [28]): < 1.5 mg/kg
- ED50 (Mus musculus [29]): 16.7 mg/kg
- MIC (Mus musculus [30]): 0.6 µg/mL (≈ 0.414 µM)
- MIC (Mus musculus [31]): > 40 µg/mL
- MIC90 (Enterococcus [32]): 0.6 µg/mL (≈ 0.414 µM)
- GM (Streptococcus sp. [33]): 0.35
- MIC90 (Streptococcus sp. [34]): 0.6 µg/mL (≈ 0.414 µM)
- MIC90 (Staphylococcus sp. [35]): 2.5 µg/mL (≈ 1.73 µM)
